In article PMC6714607 (ACS Omega, 2019):

Assays:
Assay type in all cases: cell-based
[1] = system: THESCs uterus (immortalized fibroblast) cells; experiment: XTT cell viability assay, THESCs uterus; settings: 1 μM, 72 h, 37 °C, triplicates in 96-well plates
In short: (§1)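 Cells were grown in DMEM with 10% FCS and penicillin/streptomycin, then seeded at 3×10^3 per well in 96-well plates. After 24 h attachment, the medium was replaced and conjugate or its scrambled-sequence control was added. Plates were incubated 72 h at 37 °C in humidified 5% CO2, and proliferation was read by XTT assay per the kit instructions.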

[2] = system: normal uterus human fibroblast cells produced from a patient (Nf08 uterus); experiment: XTT cell viability assay, Nf08 uterus; settings: 1 μM, 72 h, 37 °C, triplicates in 96-well plates, Figure S9
In short: as §1

miR-155 = miR-155 expression by quantitative RT-PCR after PNA conjugate treatment; settings: U87MG cells, 0.5 μM PNA conjugate, 24 h, 37 °C, qRT-PCR in triplicates
In short: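 U87MG cells were treated with 0.5 μM conjugate or its scrambled-sequence control for 24 h at 37 °C. Total microRNA was isolated, and cDNA was synthesised from 1 μg RNA. miR-155 was quantified by SYBR Green real-time PCR with miR-155-specific primers, in triplicate.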

U87MG glioblastoma cells [3] = experiment: XTT cell viability assay, U87MG; settings: 1 μM, 72 h, 37 °C, triplicates in 96-well plates
In short: as §1

U87MG glioblastoma cells [4] = experiment: Colony formation; settings: 1.0 μM for 24 h, colonies counted after 2 weeks, triplicates
In short: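 U87MG cells in DMEM with 10% FCS were treated for 24 h with 1.0 μM conjugate or its scrambled-sequence control. Cells were then seeded at 1000 and 500 per well in triplicate six-well plates. After 14 days, colonies were fixed with 2.5% glutaraldehyde for 10 min, stained with 1% methylene blue and counted. Colony numbers were taken from the triplicate plates.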

U87MG cells = experiment: FACS analysis of FITC-labeled PNA conjugate uptake; settings: 0.5 μM, 2 h
In short: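 U87MG cells were seeded at 2.0×10^5 per well and left to adhere overnight. They were given 0.5 μM FITC-labelled conjugate in DMEM with 10% FCS for 2 h at 37 °C, either alone, with 10 mM NaN3 plus 10 mM 2-deoxy-D-glucose, or held at 4 °C. Cells were PBS-washed, trypsinised, pelleted, resuspended in cold PBS and filtered. Flow cytometry used 488 nm excitation, gated on untreated cells, and gave the % FITC-positive cells. Each condition was run in two repeats.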

U87MG glioblastoma cells [5] = experiment: Confocal colocalization with Lyso-Tracker Red and Hoechst; settings: 0.5 μM, 3 h, 37 °C, Lyso-Tracker Red and Hoechst staining
In short: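 U87MG cells were plated 12 h beforehand on glass chamber slides and grown to 70–80% confluence. They were given 0.5 μM FITC-labelled conjugate in fresh complete medium for 3 h at 37 °C under 5% CO2, then washed twice with PBS. Staining was 50 nM LysoTracker Red for 20–30 min at 37 °C, PBS washes, then 0.01 mM Hoechst for 15 min. Cells were fixed in 4% formaldehyde and imaged by confocal laser scanning microscopy.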

## 5′-ACCCAATCGTCAGATTCCATATA-3′-C9 (head to tail) [C9–PNA-Scr]
[1]
  effect on viability of THESCs uterus cells: negligible effects
[2]
  effect on viability of Nf08 uterus normal human fibroblast cells: negligible effects

## 5′-ACCCCTATCACAATTAGCATTAA-3′-C9 (head to tail) [C9–PNA]
miR-155
  decrease in miR-155 in comparison to the scrambled control: over 80%
U87MG glioblastoma cells [3]
  reduction in cell viability in comparison to the C9–PNA-Scr control: > 80%
[1]
  effect on viability of THESCs uterus cells: negligible effects
U87MG glioblastoma cells [4]
  colony formation: substantial decrease in colony formation
[2]
  effect on viability of Nf08 uterus normal human fibroblast cells: negligible effects

## FITC-Ahx-5′-ACCCCTATCACAATTAGCATTAA-3′-C9 (head to tail) [C9–PNA–FITC]
U87MG cells; 4 °C, versus control at 37 °C, two repeats
  cellular uptake at 4 °C (ATP depletion) by FACS: clear decrease in cellular uptake
U87MG cells; 37 °C, versus control without inhibitors, two repeats
  cellular uptake with 10 mM NaN3/10 mM 2-deoxy-D-glucose by FACS: clear decrease in cellular uptake
U87MG glioblastoma cells [5]
  cellular localization of FITC-labeled PNA: predominantly found in lysosomes and, to a lesser extent, in nuclei
  cellular uptake by confocal microscopy of stained, fixed cells: strong punctate green signals

## FITC-Ahx-5′-ACCCCTATCACAATTAGCATTAA-3′-dK4 [dK4–PNA–FITC]
U87MG cells; 37 °C, complete medium, flow cytometry 488 nm
  cellular uptake, change in FITC fluorescence by FACS: almost no change in fluorescence
U87MG glioblastoma cells [5]
  cellular uptake by confocal microscopy of stained, fixed cells: negligible uptake
